Laboratory results reported in ChEMBL document CHEMBL1124123, “Graphics computer-aided receptor mapping as a predictive tool for drug design: development of potent, selective, and stereospecific ligands for the 5-HT1A receptor” (J Med Chem, 1988).

Legend:
[1] = molecular target: T1, 5-hydroxytryptamine receptor 1A (Rattus norvegicus, UniProt P19327); experiment: Binding affinity towards 5-hydroxytryptamine 1A receptor in rat frontal cortex using [3H]8-OH-DPAT as a radioligand; format: tissue-based
T1 sequence (P19327 whole entry): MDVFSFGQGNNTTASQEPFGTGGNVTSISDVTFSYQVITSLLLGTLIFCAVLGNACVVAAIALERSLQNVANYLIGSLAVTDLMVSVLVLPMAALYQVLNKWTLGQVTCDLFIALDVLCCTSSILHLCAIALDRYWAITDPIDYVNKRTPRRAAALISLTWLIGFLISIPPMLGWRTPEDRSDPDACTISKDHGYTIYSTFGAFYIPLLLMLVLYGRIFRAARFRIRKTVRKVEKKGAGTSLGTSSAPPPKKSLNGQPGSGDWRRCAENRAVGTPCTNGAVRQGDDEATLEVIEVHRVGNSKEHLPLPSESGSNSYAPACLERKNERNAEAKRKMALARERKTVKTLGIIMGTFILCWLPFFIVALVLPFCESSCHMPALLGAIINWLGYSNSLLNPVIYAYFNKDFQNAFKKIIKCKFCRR

[2] = molecular target: T2, Serotonin 2 (5-HT2) receptor (Rattus norvegicus, UniProt P30994+P08909+P14842); experiment: Binding affinity towards 5-hydroxytryptamine 2 receptor in rat brain membrane using […] as a selective ligand.; format: cell membranes
Outline: (§1)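 5-HT2 sites in rat brain were labelled with [3H]ketanserin in a radioligand receptor binding assay.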

[3] = molecular target: T3, Adrenergic receptor alpha-2 (Rattus norvegicus, UniProt P22086+P19328+P22909); experiment: Binding affinity against alpha-2 adrenergic receptor in rat brain membrane using […] as a selective ligand.; format: cell membranes
T3 sequence (P22086 whole entry): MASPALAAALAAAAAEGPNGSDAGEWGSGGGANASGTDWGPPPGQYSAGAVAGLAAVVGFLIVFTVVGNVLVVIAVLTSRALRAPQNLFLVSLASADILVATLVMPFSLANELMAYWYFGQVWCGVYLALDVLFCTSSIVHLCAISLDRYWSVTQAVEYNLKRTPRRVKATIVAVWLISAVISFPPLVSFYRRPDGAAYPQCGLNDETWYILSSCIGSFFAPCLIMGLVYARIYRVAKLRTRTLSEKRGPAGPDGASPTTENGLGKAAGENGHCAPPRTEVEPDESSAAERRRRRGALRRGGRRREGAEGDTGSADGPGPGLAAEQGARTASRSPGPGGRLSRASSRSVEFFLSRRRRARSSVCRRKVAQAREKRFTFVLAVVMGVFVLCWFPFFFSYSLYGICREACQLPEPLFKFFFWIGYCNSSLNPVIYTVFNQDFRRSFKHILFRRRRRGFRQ
T3 sequence (P19328 whole entry): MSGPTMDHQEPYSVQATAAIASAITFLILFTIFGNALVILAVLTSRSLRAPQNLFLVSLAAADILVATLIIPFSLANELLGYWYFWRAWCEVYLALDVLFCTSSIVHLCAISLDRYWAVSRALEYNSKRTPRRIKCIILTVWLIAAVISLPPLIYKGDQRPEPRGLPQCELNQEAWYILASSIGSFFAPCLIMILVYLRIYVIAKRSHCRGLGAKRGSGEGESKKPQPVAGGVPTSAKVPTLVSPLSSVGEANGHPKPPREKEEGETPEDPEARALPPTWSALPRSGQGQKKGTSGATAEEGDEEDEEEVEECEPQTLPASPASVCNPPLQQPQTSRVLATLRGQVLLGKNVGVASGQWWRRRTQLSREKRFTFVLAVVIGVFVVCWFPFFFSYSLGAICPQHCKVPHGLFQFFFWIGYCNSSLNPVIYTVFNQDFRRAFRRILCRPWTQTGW
T3 sequence (P22909 whole entry): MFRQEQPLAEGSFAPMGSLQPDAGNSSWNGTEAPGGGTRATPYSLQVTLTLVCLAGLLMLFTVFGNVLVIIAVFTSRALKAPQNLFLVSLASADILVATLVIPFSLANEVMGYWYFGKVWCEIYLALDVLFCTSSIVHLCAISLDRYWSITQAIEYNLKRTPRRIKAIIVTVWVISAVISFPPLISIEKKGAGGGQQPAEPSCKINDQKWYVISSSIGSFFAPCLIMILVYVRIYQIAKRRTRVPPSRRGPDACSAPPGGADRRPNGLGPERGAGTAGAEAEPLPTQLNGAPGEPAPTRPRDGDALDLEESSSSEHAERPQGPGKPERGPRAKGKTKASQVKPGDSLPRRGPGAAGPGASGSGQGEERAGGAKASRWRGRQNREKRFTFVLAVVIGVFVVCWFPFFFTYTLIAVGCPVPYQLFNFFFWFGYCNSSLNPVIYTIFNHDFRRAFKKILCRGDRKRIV
Outline: (§2)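 Alpha2-adrenergic sites in rat brain were labelled with [3H]clonidine for radioligand binding.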

[4] = molecular target: T4, Adrenergic receptor alpha-1 (Rattus norvegicus, UniProt P15823+P23944+P43140); experiment: Binding affinity against alpha-1 adrenergic receptor in rat brain membrane using […] as a selective ligand.; format: cell membranes
T4 sequence (P15823 whole entry): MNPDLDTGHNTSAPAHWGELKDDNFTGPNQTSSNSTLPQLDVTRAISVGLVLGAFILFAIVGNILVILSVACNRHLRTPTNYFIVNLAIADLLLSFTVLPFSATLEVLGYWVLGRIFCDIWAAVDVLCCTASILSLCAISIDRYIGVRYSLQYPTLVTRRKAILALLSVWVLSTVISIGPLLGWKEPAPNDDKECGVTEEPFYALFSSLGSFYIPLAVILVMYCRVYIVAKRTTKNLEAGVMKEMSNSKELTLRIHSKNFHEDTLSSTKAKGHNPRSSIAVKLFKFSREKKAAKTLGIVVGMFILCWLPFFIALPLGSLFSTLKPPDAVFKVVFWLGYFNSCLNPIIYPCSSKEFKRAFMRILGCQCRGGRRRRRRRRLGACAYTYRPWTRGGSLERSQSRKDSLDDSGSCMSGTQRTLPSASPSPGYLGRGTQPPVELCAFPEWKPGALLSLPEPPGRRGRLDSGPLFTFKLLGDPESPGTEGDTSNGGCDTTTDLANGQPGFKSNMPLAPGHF
T4 sequence (P23944 whole entry): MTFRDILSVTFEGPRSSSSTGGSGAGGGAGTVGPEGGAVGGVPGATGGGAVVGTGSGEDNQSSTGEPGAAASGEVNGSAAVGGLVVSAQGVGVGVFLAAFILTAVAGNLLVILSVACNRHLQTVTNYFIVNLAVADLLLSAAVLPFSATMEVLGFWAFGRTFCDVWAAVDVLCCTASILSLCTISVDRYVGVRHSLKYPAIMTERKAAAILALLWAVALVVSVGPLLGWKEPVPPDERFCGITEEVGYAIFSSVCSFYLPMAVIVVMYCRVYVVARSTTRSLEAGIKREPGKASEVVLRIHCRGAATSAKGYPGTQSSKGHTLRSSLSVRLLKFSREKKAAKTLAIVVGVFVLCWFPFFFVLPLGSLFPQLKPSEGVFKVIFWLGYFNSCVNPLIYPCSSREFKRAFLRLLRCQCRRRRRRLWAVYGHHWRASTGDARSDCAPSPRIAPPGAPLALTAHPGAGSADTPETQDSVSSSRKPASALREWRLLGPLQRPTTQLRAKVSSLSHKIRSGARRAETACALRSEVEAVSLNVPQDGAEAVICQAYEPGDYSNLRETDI
T4 sequence (P43140 whole entry): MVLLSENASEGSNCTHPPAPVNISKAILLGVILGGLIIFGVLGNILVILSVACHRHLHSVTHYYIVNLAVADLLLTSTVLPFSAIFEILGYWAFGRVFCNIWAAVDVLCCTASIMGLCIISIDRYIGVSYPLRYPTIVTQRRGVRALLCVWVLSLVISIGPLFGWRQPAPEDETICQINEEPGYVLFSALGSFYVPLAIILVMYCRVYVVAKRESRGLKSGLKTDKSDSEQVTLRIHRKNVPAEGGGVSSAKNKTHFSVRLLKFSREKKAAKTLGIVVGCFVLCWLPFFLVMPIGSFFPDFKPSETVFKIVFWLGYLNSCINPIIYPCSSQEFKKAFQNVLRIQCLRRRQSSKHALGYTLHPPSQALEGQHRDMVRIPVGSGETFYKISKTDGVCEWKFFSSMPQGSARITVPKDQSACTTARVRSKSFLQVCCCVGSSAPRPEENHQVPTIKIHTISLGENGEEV
Outline: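 Alpha1-adrenergic binding in rat brain, using [3H]prazosin as the radioligand.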

[5] = molecular target: T5, D(2) dopamine receptor (Rattus norvegicus, UniProt P61169); experiment: Binding affinity against Dopamine receptor D2 in rat brain membrane using [3H]domperidone as radioligand.
[6] = molecular target: T6, 5-hydroxytryptamine receptor 1B (Rattus norvegicus, UniProt P28564); experiment: Binding affinity against 5-HT1B receptor in rat brain membrane using [3H]-5-HT in the presence of 8-OH-DPAT.
[7] = molecular target: T1, 5-hydroxytryptamine receptor 1A; experiment: Binding affinity towards 5-hydroxytryptamine 1A receptor in rat brain membrane using [3H]8-OH-DPAT as a selective ligand.; format: cell membranes
[8] = molecular target: T3, Adrenergic receptor alpha-2; experiment: Binding affinity against alpha-2 adrenergic receptor in rat brain membrane using […].; format: cell membranes; outline: as §2
[9] = molecular target: T5, D(2) dopamine receptor; experiment: Binding affinity against Dopamine receptor D2 in rat brain membrane using [3H]-8-OH-DPAT as a selective ligand.; format: cell membranes; details: in the assay text read “[3H]domperidone as radioligand” for “[3H]-8-OH-DPAT as a selective ligand”
Outline: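 D2 receptor binding in rat brain, using [3H]domperidone as the radioligand.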

[10] = molecular target: T6, 5-hydroxytryptamine receptor 1B; experiment: Binding affinity against 5-HT1B receptor in rat frontal cortex using [3H]-5-HT in presence of 0.1 uM […]; format: tissue-based
[11] = molecular target: T2, Serotonin 2 (5-HT2) receptor; experiment: (§3) Binding affinity towards 5-hydroxytryptamine 2 receptor in rat frontal cortex using [3H]ketanserin as radioligand
[12] = molecular target: T6, 5-hydroxytryptamine receptor 1B; experiment: Binding affinity towards 5-HT1B receptor in rat brain membrane using [3H]8-OH-DPAT as a selective ligand.; format: cell membranes
[13] = molecular target: T2, Serotonin 2 (5-HT2) receptor; experiment: as §3; format: tissue-based; outline: as §1

T6 sequence (P28564 whole entry): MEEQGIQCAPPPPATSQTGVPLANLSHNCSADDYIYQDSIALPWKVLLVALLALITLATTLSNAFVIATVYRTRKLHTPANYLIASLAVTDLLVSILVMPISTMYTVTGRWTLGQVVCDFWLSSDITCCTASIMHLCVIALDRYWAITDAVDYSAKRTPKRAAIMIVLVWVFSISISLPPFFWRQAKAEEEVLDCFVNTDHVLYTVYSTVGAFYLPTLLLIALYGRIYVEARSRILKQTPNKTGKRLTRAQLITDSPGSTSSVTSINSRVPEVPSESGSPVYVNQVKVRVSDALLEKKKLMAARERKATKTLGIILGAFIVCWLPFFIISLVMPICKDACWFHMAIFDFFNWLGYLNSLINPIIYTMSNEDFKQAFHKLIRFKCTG
T5 sequence (P61169 whole entry): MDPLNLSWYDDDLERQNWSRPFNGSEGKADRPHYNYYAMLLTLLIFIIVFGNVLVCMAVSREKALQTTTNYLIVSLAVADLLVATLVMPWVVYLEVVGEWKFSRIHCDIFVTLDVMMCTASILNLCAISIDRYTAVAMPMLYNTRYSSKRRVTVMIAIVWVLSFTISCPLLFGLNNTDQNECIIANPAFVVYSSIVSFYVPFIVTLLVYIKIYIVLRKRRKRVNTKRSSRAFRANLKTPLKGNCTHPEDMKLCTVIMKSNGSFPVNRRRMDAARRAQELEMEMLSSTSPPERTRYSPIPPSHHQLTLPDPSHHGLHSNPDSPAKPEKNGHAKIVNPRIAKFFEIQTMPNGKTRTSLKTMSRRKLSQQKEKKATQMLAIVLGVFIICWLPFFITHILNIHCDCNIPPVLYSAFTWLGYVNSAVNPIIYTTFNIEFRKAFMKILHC

| SMILES | IC50 [1] [nM] | Log IC50 [2] | Log IC50 [3] | Log IC50 [4] | IC50 [6] [nM] | IC50 [9] [nM] | IC50 [7] [nM] | also measured |
| --- | --- | --- | --- | --- | --- | --- | --- | --- |
| CSc1ccc2c(c1)[C@H](N1CCN(C)CC1)Cc1ccccc1S2 | – | – | – | – | – | – | 851 | IC50 [10]: 3240 nM; Log IC50 [11]: -8.25 |
| CSc1ccc2c(c1)[C@@H](N1CCN(C)CC1)Cc1ccccc1S2 | 95.5 | – | – | – | – | – | – | IC50 [12]: 182 nM; Log IC50 [13]: -8.2 |
| CCCN(CCC)C1CCc2cccc(O)c2C1 (stereo unspecified) [8-OH-DPAT] | – | – | – | – | – | – | – | Log IC50 [11]: -5 |
| O=C(CCCN1CCC2(CC1)C(=O)NCN2c1ccccc1)c1ccc(F)cc1 [SPIPERONE] | – | – | – | – | – | – | 123 | IC50 [10]: 1000 nM |

The next lines start with results.

| IC50 [1] [nM] | Log IC50 [2] | Log IC50 [3] | Log IC50 [4] | IC50 [6] [nM] | IC50 [9] [nM] | SMILES | IC50 [7] [nM] | also measured |
| --- | --- | --- | --- | --- | --- | --- | --- | --- |
| 794 | -5.9 | < -5 | -5.2 | 3160 | – | O=C1CC2(CCCC2)CC(=O)N1CCCCNCC1COc2c(ccc3ccccc23)O1 (stereo unspecified) | – | IC50 [5]: 316 nM |
| – | – | – | -5.3 | – | – | O=C1CC2(CCCC2)CC(=O)N1CCCCNCC1COc2cc3ccccc3cc2O1 (stereo unspecified) | 316 | – |
| – | -6.1 | – | -7.2 | 5010 | 2510 | O=C1CC2(CCCC2)CC(=O)N1CCCCNC[C@@H]1COc2ccccc2O1 | 20 | Log IC50 [8]: -6.2 |
| 0.631 | -6.7 | -6.3 | -8 | 794 | 79.4 | O=C1CC2(CCCC2)CC(=O)N1CCCCNC[C@H]1COc2ccccc2O1 | – | – |
| 0.794 | -6.2 | -6.4 | -7.8 | 631 | 158 | O=C1CC2(CCCC2)CC(=O)N1CCCCNCC1COc2ccccc2O1 (stereo unspecified) | – | – |
| 5.01 | -6.8 | < -5 | -6.1 | 398 | 158 | O=C1CC2(CCCC2)CC(=O)N1CCCCNCC1COc2ccc3ccccc3c2O1 (stereo unspecified) | – | – |
